The target of one test is T1, Adenosine receptor A1 (Homo sapiens, UniProt P30542).
T1 sequence (P30542 whole entry): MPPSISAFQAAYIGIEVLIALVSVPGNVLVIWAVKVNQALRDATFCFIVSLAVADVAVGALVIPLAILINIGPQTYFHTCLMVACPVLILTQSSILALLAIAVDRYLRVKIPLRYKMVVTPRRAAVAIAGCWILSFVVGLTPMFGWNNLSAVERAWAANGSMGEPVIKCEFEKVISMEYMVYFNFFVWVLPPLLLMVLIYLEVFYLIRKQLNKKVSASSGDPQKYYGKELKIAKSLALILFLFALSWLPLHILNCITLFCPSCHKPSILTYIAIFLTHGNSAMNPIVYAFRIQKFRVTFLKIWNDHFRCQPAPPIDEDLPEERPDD
The experiment in a line: Displacement of [3H]DPCPX from human adenosine A1 receptor expressed in CHO cells. It is filed as cell-based. The method, boiled down:
(§1)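 CHO membranes bearing recombinant human A1 receptor, in 50 mM Tris HCl pH 7.4, incubated 120 min at 25 °C with 1 nM [3H]DPCPX and 6-8 test concentrations. CHA defined nonspecific binding. Bound and free label were separated on GF/B glass-fiber filters and counted. […] Means ± SEM.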
On the technique in general: Displacement assays read how much labelled ligand stays bound in the presence of the test substance.

A further test concerns the target Adenosine receptor A2a (Homo sapiens, UniProt P29274). The experiment in a line: Displacement of [3H]ZM-241385 from human adenosine A2A receptor expressed in HEK293 cells. It is filed as cell-based. The method, boiled down: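 Human A2A receptor membranes in 50 mM Tris HCl, 10 mM MgCl2, pH 7.4, competed against [3H]-ZM241385 at 6-8 test concentrations for 60 min at 25 °C. NECA defined nonspecific binding. Bound label was collected on glass-fiber filters by filtration and counted. Means ± SEM.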

The target of the next test is T2, Adenosine receptor A2b (Homo sapiens, UniProt P29275).
T2 sequence (P29275 whole entry): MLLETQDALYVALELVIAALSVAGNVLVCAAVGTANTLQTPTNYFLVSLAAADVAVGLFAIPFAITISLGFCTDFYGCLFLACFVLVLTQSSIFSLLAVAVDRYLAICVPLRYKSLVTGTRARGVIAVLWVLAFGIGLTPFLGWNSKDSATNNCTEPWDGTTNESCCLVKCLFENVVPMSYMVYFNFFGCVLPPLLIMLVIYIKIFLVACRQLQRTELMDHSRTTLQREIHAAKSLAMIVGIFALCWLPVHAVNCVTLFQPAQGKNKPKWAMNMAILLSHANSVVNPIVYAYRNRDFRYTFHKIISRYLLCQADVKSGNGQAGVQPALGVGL
The experiment in a line: Inhibition of NECA-stimulated cAMP accumulation in CHO cells expressing human adenosine A2B receptor. In kind it is functional, cell-based. An outline of the steps: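 Trypsinized A2B-transfected CHO cells (1 × 10⁶ per assay) were preincubated 10 min at 37 °C in pH 7.4 salt buffer with 2 IU/mL adenosine deaminase and Ro 20-1724, then stimulated with 100 nM NECA plus antagonist. Stopped with cold 6% TCA, ether-extracted, and cAMP measured by [3H]cAMP competition with adrenal binding protein. IC50 derived.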
A general note: Cyclic AMP is a second messenger, typically raised through Gs and lowered through Gi signalling.

The target of another test is T3, Adenosine receptor A3 (Homo sapiens, UniProt P0DMS8).
T3 sequence (P0DMS8 whole entry): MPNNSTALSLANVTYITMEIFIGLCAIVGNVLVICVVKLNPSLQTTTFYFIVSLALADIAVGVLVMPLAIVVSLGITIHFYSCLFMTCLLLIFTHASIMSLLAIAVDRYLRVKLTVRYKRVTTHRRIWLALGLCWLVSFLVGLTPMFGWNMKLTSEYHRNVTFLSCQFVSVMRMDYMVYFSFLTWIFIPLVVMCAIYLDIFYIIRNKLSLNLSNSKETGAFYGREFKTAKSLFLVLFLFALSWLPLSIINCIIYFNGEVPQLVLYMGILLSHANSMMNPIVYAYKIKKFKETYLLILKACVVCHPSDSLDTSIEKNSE
The experiment in a line: Displacement of [3H]MRE3008-F20 from human adenosine A3 receptor expressed in HEK293 cells. It is filed as cell-based. The method, boiled down:
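Assays ran in duplicate with 1 nM [3H]MRE3008-F20 on human A3 receptor membranes in 50 mM Tris HCl, 10 mM MgCl2, pH 7.4, at 6-8 ligand concentrations, for 120 min at 4 °C. Bound label was separated by GF/B filtration and counted. Means ± SEM.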

Test [1] deals with Adenosine receptors; A1 & A3 (Homo sapiens) (UniProt P30542+P0DMS8). Put plainly: Selectivity for human adenosine A3 over human adenosine A1 receptor. It is filed as protein assay.
Test [2] concerns the target Adenosine receptors; A2a & A3 (Homo sapiens) (UniProt P0DMS8+P29274). Put plainly: Selectivity for human adenosine A3 over human adenosine A2A receptor. It is filed as protein assay.
Test [3] concerns the target T4, Adenosine receptor A2b (Homo sapiens) (UniProt P29275).
T4 sequence (whole entry): T2 sequence (P29275 whole entry)
The experiment in a line: Inhibition of NECA-stimulated cAMP accumulation in CHO cells expressing human adenosine A2B receptor at 1 uM. In kind it is functional, cell-based.

Test [4] has as its target T5, Adenosine receptor A1 (Homo sapiens) (UniProt P30542).
T5 sequence (whole entry): T1 sequence (P30542 whole entry)
Put plainly: Inhibition of [3H]DPCPX binding to human adenosine A1 receptor expressed in CHO cells at 1 uM. It is filed as cell-based. An outline of the steps: as §1

Molecules are shown by their SMILES. Several values for one entry are separate records, joined by “and”; a condition that tells them apart may be missing. Equal entries are not always repeated.

Adenosine receptors; A2a & A3 (Homo sapiens), sequence (P29274 whole entry, looked up, one chain of several): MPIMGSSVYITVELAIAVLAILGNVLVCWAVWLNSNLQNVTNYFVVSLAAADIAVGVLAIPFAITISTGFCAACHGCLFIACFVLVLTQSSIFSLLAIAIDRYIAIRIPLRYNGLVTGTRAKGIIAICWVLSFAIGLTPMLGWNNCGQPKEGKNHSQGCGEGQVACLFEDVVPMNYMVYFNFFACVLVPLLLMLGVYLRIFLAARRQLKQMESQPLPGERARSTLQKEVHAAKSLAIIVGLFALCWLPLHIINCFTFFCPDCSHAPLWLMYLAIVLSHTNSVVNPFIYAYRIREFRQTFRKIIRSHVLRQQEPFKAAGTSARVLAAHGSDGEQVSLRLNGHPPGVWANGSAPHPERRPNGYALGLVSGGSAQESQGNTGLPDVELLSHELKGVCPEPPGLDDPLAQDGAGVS
Adenosine receptor A2a, sequence (P29274 whole entry): as the sequence (P29274 whole entry, looked up, one chain of several) above

Turning to `Cn1cc2c(nc(NC(=O)Nc3ccc[n+](C)c3)n3nc(-c4ccco4)nc23)n1`, the Ki on Adenosine receptor A1 is 330 nM; on Adenosine receptor A2a it was 42 nM; on Adenosine receptor A3, 5.3 nM. This compound showed an IC50 against Adenosine receptor A2b of 244 nM. Besides, the figures for the Ratio Ki in test [1] and in test [2] were 62 and 8, respectively.
Regarding `Cn1cc2c(nc(NC(=O)Nc3ccccn3)n3nc(-c4ccco4)nc23)n1` [listing 1 of 3 here], the inhibition constant (Ki) was 265 nM on Adenosine receptor A1, 180 nM at Adenosine receptor A2a and 0.5 nM at Adenosine receptor A3. The IC50 on Adenosine receptor A2b was above 1000 nM.
For the compound `Cn1cc2c(nc(NC(=O)Nc3ccccn3)n3nc(-c4ccco4)nc23)n1` [listing 2 of 3 here], the Ratio Ki was 530 and 600 in test [1]; 360 and 400 in test [2]. In addition, in test [3], the inhibition was 20% and 16%.
On to `Cn1cc2c(nc(NC(=O)Nc3cccnc3)n3nc(-c4ccco4)nc23)n1` [listing 1 of 3 here], for which the Ki was 245 nM at Adenosine receptor A1, 155 nM on Adenosine receptor A2a and 0.55 nM on Adenosine receptor A3. On Adenosine receptor A2b, this compound showed an IC50 above 1000 nM.
On to `Cn1cc2c(nc(NC(=O)Nc3ccccn3)n3nc(-c4ccco4)nc23)n1` [listing 3 of 3 here], for which the Ki was found to be 210 nM at Adenosine receptor A1, 140 nM at Adenosine receptor A2a and 0.35 nM on Adenosine receptor A3. The same compound showed an IC50 on Adenosine receptor A2b (cho) above 1000 nM.
Take `Cn1cc2c(nc(NC(=O)Nc3cccc[n+]3[O-])n3nc(-c4ccco4)nc23)n1`: the values for the Ki at Adenosine receptor A1, on Adenosine receptor A2a and at Adenosine receptor A3 were 800 nM, 110 nM and 3.5 nM, respectively. Also, it took 320 nM to reach half-maximal inhibition against Adenosine receptor A2b (IC50). Moreover, the Ratio Ki in test [1] worked out at 228; in test [2] it was 31.
For the compound `Cn1cc2c(nc(NC(=O)Nc3cccc[n+]3C)n3nc(-c4ccco4)nc23)n1`, the figures for the Ki on Adenosine receptor A1, on Adenosine receptor A2a and at Adenosine receptor A3 were 400 nM, 64 nM and 1.3 nM, respectively. The compound also came in with an IC50 against Adenosine receptor A2b of 280 nM. Besides, the Ratio Ki in test [1] stood at 307; in test [2], 49.
On to `Cn1cc2c(nc(NC(=O)Nc3ccco3)n3nc(-c4ccco4)nc23)n1`, for which the Ki at Adenosine receptor A1 was above 1000 nM; on Adenosine receptor A2a, 350 nM; on Adenosine receptor A3, 16 nM. Further, the IC50 against Adenosine receptor A2b was above 1000 nM. In addition, the Ratio Ki in test [1] is above 62.5; in test [2] it was 22. The inhibition came to 25% in test [4] and 8% in test [3].
Turning to `Cn1cc2c(nc(NC(=O)Nc3ccc[n+]([O-])c3)n3nc(-c4ccco4)nc23)n1`, the Ki at Adenosine receptor A1 came to 550 nM; at Adenosine receptor A2a, 75 nM; at Adenosine receptor A3, 10 nM. The compound further had an IC50 against Adenosine receptor A2b of 260 nM. Moreover, the Ratio Ki in test [1] was 55; in test [2] it was 7.5.
As for `Cc1ccc(NC(=O)Nc2nc3nn(C)cc3c3nc(-c4ccco4)nn23)s1`, the Ki was above 1000 nM on Adenosine receptor A1, 920 nM at Adenosine receptor A2a and 10 nM on Adenosine receptor A3. Also, on Adenosine receptor A2b, the IC50 is above 1000 nM. Also, the Ratio Ki was above 100 in test [1] and 92 in test [2]. Further, the results for the inhibition in test [4] and in test [3] were 10% and 20%, respectively.
Regarding `Cn1cc2c(nc(NC(=O)Nc3cccnc3)n3nc(-c4ccco4)nc23)n1` [listing 2 of 3 here], the Ki is 230 nM at Adenosine receptor A1, 125 nM at Adenosine receptor A2a and 0.44 nM at Adenosine receptor A3. This compound also yielded an IC50 against Adenosine receptor A2b (cho) above 1000 nM.
For `Cn1cc2c(nc(NC(=O)Nc3ccncc3)n3nc(-c4ccco4)nc23)n1` [listing 1 of 3 here], the Ki was 260 nM at Adenosine receptor A1 and 65 nM at Adenosine receptor A2a. At Adenosine receptor A2b (cho), this compound showed an IC50 above 1000 nM.
For the compound `Cn1cc2c(nc(NC(=O)Nc3cc[n+]([O-])cc3)n3nc(-c4ccco4)nc23)n1`, the values for the Ki on Adenosine receptor A1, at Adenosine receptor A2a and at Adenosine receptor A3 were above 1000 nM, 153 nM and 21 nM, respectively. Further, the IC50 on Adenosine receptor A2b was above 1000 nM. Besides, the results for the Ratio Ki in test [1] and in test [2] were above 47 and 7.3, respectively. Further, the inhibition is 35% in test [4] and 12% in test [3].
Consider `Cn1cc2c(nc(NC(=O)Nc3cc[n+](C)cc3)n3nc(-c4ccco4)nc23)n1`, for which the Ki on Adenosine receptor A1 was above 1000 nM; on Adenosine receptor A2a, 282 nM; on Adenosine receptor A3 it was 28 nM. At Adenosine receptor A2b, this compound had an IC50 above 1000 nM. The Ratio Ki in test [1] was above 36; in test [2] it was 10. Also, the inhibition was found to be 20% in test [4] and 6% in test [3].
`Cn1cc2c(nc(NC(=O)Nc3ccncc3)n3nc(-c4ccco4)nc23)n1` [listing 2 of 3 here]: the inhibition in test [3] is 12% and 20%.
As for `Cn1cc2c(nc(NC(=O)Nc3cc4ccccc4o3)n3nc(-c4ccco4)nc23)n1`, the results for the Ki at Adenosine receptor A1, on Adenosine receptor A2a and at Adenosine receptor A3 were above 1000 nM, 60 nM and 12 nM, respectively. The compound further displayed an IC50 at Adenosine receptor A2b of 250 nM. The Ratio Ki was above 83 in test [1] and 5 in test [2]. Further, the inhibition in test [4] was 22%.
Regarding `Cc1sccc1NC(=O)Nc1nc2nn(C)cc2c2nc(-c3ccco3)nn12`, the Ki at Adenosine receptor A1 was above 1000 nM; at Adenosine receptor A2a, 410 nM; on Adenosine receptor A3, 3.5 nM. The half-maximal inhibitory concentration (IC50) against Adenosine receptor A2b was above 1000 nM. Moreover, the Ratio Ki is above 286 in test [1] and 117 in test [2]. The inhibition in test [4] came to 24%; in test [3] it was 31%.
On to `Cn1cc2c(nc(NC(=O)Nc3ccoc3)n3nc(-c4ccco4)nc23)n1`, for which the Ki at Adenosine receptor A1 is above 1000 nM; at Adenosine receptor A2a, 400 nM; at Adenosine receptor A3, 11 nM. The IC50 against Adenosine receptor A2b was above 1000 nM. The Ratio Ki is above 90 in test [1] and 36 in test [2]. Moreover, the values for the inhibition in test [4] and in test [3] were 20% and 4%, respectively.
Turning to `Cn1cc2c(nc(NC(=O)Nc3ccncc3)n3nc(-c4ccco4)nc23)n1` [listing 3 of 3 here], the Ki was 355 nM at Adenosine receptor A1 and 110 nM at Adenosine receptor A2a. The IC50 on Adenosine receptor A2b was above 1000 nM.
For `Cn1cc2c(nc(NC(=O)Nc3cccnc3)n3nc(-c4ccco4)nc23)n1` [listing 3 of 3 here], the Ratio Ki in test [1] was 445 and 522; in test [2], 281 and 284. Moreover, the inhibition in test [3] is 18% and 24%.
As for `Cn1cc2c(nc(NC(=O)Nc3ccc4ccccc4n3)n3nc(-c4ccco4)nc23)n1`, the results for the Ki at Adenosine receptor A1, on Adenosine receptor A2a and on Adenosine receptor A3 were above 1000 nM, 810 nM and 110 nM, respectively. In addition, the IC50 at Adenosine receptor A2b is above 1000 nM. The Ratio Ki is above 9 in test [1] and 7.3 in test [2]. The inhibition is 12% in test [4] and 17% in test [3].

As usually defined, the Ki is the equilibrium dissociation constant of an inhibitor or competing ligand from its target. A high value points to lower affinity. As a reminder, the IC50 is the concentration at which inhibition is half-maximal. A higher IC50 goes with weaker potency in that assay. In general, inhibition refers to the share of the control response that was lost under treatment. Read a high inhibition as strong suppression.

(Values after ChEMBL document CHEMBL1138189 (J Med Chem, 2006).)
